The target in assay [1] is T1, Venus kinase receptor 2 (Schistosoma mansoni, UniProt D5JEH1). In words: Inhibition of Schistosoma mansoni N-terminal His6-tagged full-length VKR2 kinase domain expressed in baculovirus infected Sf9 insect cells assessed as reduction in autophosphorylation measured after 30 mins in presence of ATP by ADP-glo kinase assay. The procedure, abridged: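 Autophosphorylation of the SmVKR2 kinase domain, used as the read-out because no substrate is known, with 10 μM ATP. Concentration–response curves were run in triplicate, and IC50 was fitted from them; the paper plots mean ± SD.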

Assay [2] has as its system Schistosoma mansoni. In words: Antischistosomal activity against adult Schistosoma mansoni assessed as reduction in worm movement at 10 uM measured after 2 to 24 hrs by inverted microscopy. It counts as functional, organism-based. The settings on record: time 2-24 hrs. The procedure, abridged: (§1)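 Adult S. mansoni worms exposed ex vivo to 10 μM compound. Observed at 2, 5 and 24 h and scored with an observation-based severity system. Descriptors recorded: degenerating, uncoordinated, slow, on sides (no adherence to the well floor by oral or ventral sucker), and tegument blebs. Three to five biological singleton assays.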

Assay [3] deals with Schistosoma mansoni. In words: Antischistosomal activity against adult Schistosoma mansoni assessed as reduction in worm motility at 10 uM measured after 2 to 24 hrs by worm assay. It counts as functional, organism-based. The settings on record: time 2-24 hrs. Summed up: (§2)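 Ex vivo adult S. mansoni were incubated with 10 μM compound. Average worm motility per well was recorded by WormAssay over time at 2, 5 and 24 h. Three to five biological assays. Significance was tested by two-tailed Student's t-test.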

Assay [4] addresses T1, Venus kinase receptor 2. Description: Binding affinity to Schistosoma mansoni N-terminal His6-tagged full-length VKR2 kinase domain expressed in baculovirus infected Sf9 insect cells in presence of ATPgammaS by SPR analysis. (In SPR one partner is held on a chip, and binding of the other changes the refractive index at the surface.)
The subject of assay [5] is Schistosoma mansoni. Description: Antischistosomal activity against adult Schistosoma mansoni assessed as damage to the tegument by measuring blebbing at 10 uM measured after 24 hrs by inverted microscopy. In kind it is functional, organism-based. The procedure, abridged: as §1
For assay [6], the system named is Schistosoma mansoni. Description: Antischistosomal activity against adult Schistosoma mansoni assessed as loss of worm ability to adhere to well floor at 10 uM measured after 2 hrs by inverted microscopy. It counts as functional, organism-based. Summed up: as §1
The test system of assay [7] is Schistosoma mansoni. In words: Antischistosomal activity against adult Schistosoma mansoni assessed as reduction in worm motility at 10 uM measured after 2 hrs by inverted microscopy. It counts as functional, organism-based. The procedure, abridged: as §1
The test system of assay [8] is Schistosoma mansoni. In words: Antischistosomal activity against adult Schistosoma mansoni assessed as worm degeneration at 10 uM measured after 24 hrs by inverted microscopy. It counts as functional, organism-based. The procedure, abridged: as §1
The subject of assay [9] is Schistosoma mansoni. In words: Antischistosomal activity against adult Schistosoma mansoni assessed as damage to the tegument by measuring bubbling at 10 uM measured after 24 hrs by inverted microscopy. In kind it is functional, organism-based. Summed up:
as §1

Assay [10] relates to Schistosoma mansoni. Description: Antischistosomal activity against adult Schistosoma mansoni assessed as reduction in worm motility at 10 uM by worm assay. In kind it is functional, organism-based. The conditions noted are these: time 2-24 hrs, TDE = time-dependent effect. The procedure, abridged: as §2

For orientation: IC50 means the concentration needed to halve the response being measured. What is called Kd is a measure of binding affinity in units of concentration.

Calls of active or inactive are those of the source. No cut-off for these calls is given here.

T1 sequence (D5JEH1 whole entry, the tested form may be a part): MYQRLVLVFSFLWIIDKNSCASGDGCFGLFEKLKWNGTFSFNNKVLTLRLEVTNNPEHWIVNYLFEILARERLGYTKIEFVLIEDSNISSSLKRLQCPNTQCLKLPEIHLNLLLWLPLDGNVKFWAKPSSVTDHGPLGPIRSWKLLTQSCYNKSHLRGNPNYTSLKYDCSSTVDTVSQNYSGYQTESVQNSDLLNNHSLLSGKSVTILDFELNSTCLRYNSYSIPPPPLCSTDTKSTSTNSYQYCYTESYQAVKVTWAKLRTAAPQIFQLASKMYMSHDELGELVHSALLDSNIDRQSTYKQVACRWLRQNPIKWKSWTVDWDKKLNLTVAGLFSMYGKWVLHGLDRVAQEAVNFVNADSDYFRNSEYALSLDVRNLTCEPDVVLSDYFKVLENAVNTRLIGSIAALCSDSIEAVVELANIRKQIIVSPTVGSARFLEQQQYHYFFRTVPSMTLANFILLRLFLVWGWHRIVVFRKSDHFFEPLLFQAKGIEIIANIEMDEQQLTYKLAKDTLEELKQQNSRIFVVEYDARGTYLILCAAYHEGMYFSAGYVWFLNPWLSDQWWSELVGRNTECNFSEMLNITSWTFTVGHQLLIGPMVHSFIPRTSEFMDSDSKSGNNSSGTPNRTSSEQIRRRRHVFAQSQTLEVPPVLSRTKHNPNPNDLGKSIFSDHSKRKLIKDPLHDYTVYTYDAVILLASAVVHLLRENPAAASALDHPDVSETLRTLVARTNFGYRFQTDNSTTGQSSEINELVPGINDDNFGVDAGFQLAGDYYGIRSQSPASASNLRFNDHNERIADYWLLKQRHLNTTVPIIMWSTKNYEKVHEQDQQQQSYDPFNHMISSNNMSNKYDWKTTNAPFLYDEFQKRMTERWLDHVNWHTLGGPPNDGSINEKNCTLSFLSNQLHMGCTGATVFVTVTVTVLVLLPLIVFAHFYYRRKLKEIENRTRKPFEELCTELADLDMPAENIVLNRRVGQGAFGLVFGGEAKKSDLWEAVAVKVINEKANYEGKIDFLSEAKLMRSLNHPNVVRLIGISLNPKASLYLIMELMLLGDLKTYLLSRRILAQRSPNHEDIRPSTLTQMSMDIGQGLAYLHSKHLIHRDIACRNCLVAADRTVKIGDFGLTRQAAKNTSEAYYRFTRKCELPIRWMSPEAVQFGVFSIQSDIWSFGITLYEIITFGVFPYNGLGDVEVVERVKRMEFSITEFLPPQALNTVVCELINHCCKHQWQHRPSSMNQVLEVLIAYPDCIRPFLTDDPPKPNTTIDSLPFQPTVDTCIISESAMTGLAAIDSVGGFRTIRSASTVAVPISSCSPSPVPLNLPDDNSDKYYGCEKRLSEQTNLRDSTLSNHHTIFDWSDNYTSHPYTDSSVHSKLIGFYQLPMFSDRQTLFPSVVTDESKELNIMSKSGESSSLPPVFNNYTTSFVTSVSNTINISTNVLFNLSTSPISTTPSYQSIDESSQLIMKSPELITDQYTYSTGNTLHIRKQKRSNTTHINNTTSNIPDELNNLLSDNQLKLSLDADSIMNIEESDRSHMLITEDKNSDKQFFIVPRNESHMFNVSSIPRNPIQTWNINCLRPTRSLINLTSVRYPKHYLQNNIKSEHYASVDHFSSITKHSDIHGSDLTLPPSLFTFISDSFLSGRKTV

As to `Cc1cccc(Nc2nc(N[C@H]3CCCC[C@H]3N)ncc2C(N)=O)c1`, the IC50 at Venus kinase receptor 2 [1] came out at 5.69 µM. Moreover, the result in the assay on Schistosoma mansoni [2] and in the assay on Schistosoma mansoni [3] was Active. For the same molecule, the Kd on Venus kinase receptor 2 [4] turned out to be 1.96 µM.

As to `NC(=O)Nc1sc(-c2ccc(F)cc2)cc1C(N)=O`, at Venus kinase receptor 2 [4], the Kd turned out to be 16 µM.

Turning to `Cc1n[nH]c2cc(Nc3ccnc(Nc4cccc(CN5CCOCC5)c4)n3)ccc12`, the Kd at Venus kinase receptor 2 [4] was found to be 39 µM.

Turning to `O=C(Nc1n[nH]c2cnc(-c3ccc(O)cc3)cc12)C1CC1`, the outcome in the assay with Schistosoma mansoni [2] and in the assay on Schistosoma mansoni [3] was Active. Besides, the dissociation constant (Kd) at Venus kinase receptor 2 [4] was 170 µM.

For `Nc1n[nH]c2cnc(-c3ccccc3)cc12`, the Kd at Venus kinase receptor 2 [4] worked out at 47 µM.

On to `Cc1cccc(Nc2nc(NCCN)ncc2C(N)=O)c1`, for which the Kd at Venus kinase receptor 2 [4] was found to be 4.5 µM.

For `CS(=O)(=O)Nc1ccc(-c2ccnc3[nH]ccc23)cc1`, at Venus kinase receptor 2 [4], the Kd came out at 7.8 µM.

`CC(C)Oc1ccc2c(-c3ccnc(Nc4ccc(N5CCN(C)CC5)cc4)n3)cnn2n1`: the IC50 on Venus kinase receptor 2 [1] stood at 20.1 µM. Further, the result with Schistosoma mansoni [5], in the assay on Schistosoma mansoni [6], in the assay on Schistosoma mansoni [7], in the assay on Schistosoma mansoni [8] and in the assay on Schistosoma mansoni [9] was Active. Besides, the Kd at Venus kinase receptor 2 [4] was 3.4 µM. Also, the Activity entry in the assay on Schistosoma mansoni [10] was “Tde”.

`CNC(=O)c1ccccc1Nc1nc(Nc2cccc(CS(C)(=O)=O)c2)ncc1C`: the IC50 on Venus kinase receptor 2 [1] turned out to be 6.47 µM. Also, the Kd at Venus kinase receptor 2 [4] came out at 0.44 µM.

In the case of `CN(C)CCNS(=O)(=O)c1ccc(-c2ccnc3[nH]ccc23)cc1`, the Kd on Venus kinase receptor 2 [4] came out at 8.2 µM.

As to `NCCNS(=O)(=O)c1ccc(-c2ccnc3[nH]ccc23)cc1`, the dissociation constant (Kd) at Venus kinase receptor 2 [4] amounted to 2.53 µM.

For the molecule `Nc1nc(N)c2nc(-c3ccccc3)[nH]c2n1`, the Kd at Venus kinase receptor 2 [4] came to 82 µM.

Values taken from ChEMBL document CHEMBL5126676, “Identification of Inhibitors of the Schistosoma mansoni VKR2 Kinase Domain” (ACS Med Chem Lett, 2022).
